Test results as given in ChEMBL document CHEMBL1275571, “Impact of self-assembly properties on antibacterial activity of short acyl-lysine oligomers” (Antimicrob Agents Chemother, 2008).
Values after ≈ are worked out from the molar mass of the structure shown. Non-standard residues stand in square brackets, D forms with d. Residues, ends and D or L forms follow the SMILES beside them. *: point of attachment. Palmitoyl = CCCCCCCCCCCCCCCC(=O)*; 12Ado = NCCCCCCCCCCCC(=O)O

How the values were obtained:
[1] = Cytotoxicity against human RBC assessed as hemolysis; format: organism-based; details: human red blood cells (RBC), read-out: LC50 (the source's name)
Method in brief: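 Human red blood cells at 1% hematocrit incubated 3 h at 37°C with the compound in PBS (50 mM sodium phosphate, 150 mM NaCl, pH 7.4). Value is the concentration giving 50% hemolysis (LC50, μM). Values are rounded up to the nearest half unit, as means ± standard deviations of at least four independent experiments run in duplicate.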

Staphylococcus aureus = test: Antimicrobial activity against Staphylococcus aureus ATCC 25923 by microdilution method; format: functional
Method in brief: (§1)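 Overnight LB cultures were diluted 10,000-fold and used at 2 × 105 to 4 × 10^5 CFU/ml (LB pH 7.4). They were mixed 1:1 with compound in twofold serial dilutions from 0 to 50 μΜ. Plates were incubated overnight at 37°C and read by OD620. The MIC is the concentration giving 100% inhibition. Values are from at least two independent assays run in duplicate.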

Pseudomonas aeruginosa = test: Antimicrobial activity against Pseudomonas aeruginosa ATCC 9027 by microdilution method; format: functional; method in brief: as §1
Escherichia coli = test: Antimicrobial activity against Escherichia coli ATCC 35218 by microdilution method; format: functional; method in brief: as §1
Lipid bilayer [2] = test: Adhesion affinity to phospholipid membrane in cell-free system at low concentration range of 0.16 to 2.5 uM
Method in brief: (§2)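 Surface plasmon resonance on a POPC-POPG (3:1) small-unilamellar-vesicle bilayer on an L1 chip. Compound was in PBS pH 7.4 at the low series (0.16, 0.31, 0.62, 1.25, 2.5 μM), duplicate injections each. Affinity constants were calculated with a two-step binding model from the average of five duplicated binding curves.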

Lipid bilayer [3] = test: Apparent affinity to phospholipid membrane in cell-free system at high concentration range of 3.1 to 50 uM
Method in brief: (§3)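 SPR on an L1 chip, with small unilamellar vesicles of POPC-POPG (3:1 molar ratio) as the bilayer. Compound was in PBS pH 7.4 and injected in the high series (3.1, 6.25, 12.5, 25, 50 μM), two injections per concentration. Association and dissociation curves were fitted to a two-step binding model. Constants come from five duplicated curves.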

Lipid bilayer [4] = test: Apparent affinity to phospholipid membrane in cell-free system at low concentration range of 0.16 to 2.5 uM; method in brief: as §2
Enterococcus faecalis = test: Antimicrobial activity against Enterococcus faecalis ATCC 29212 by microdilution method; format: functional; method in brief: as §1
Lipid bilayer [5] = test: Adhesion affinity to phospholipid membrane in cell-free system at high concentration range of 3.1 to 50 uM; method in brief: as §3

| Compound | HC50 [1] | MBC (Staphylococcus aureus) | MIC (Staphylococcus aureus) | MBC (Pseudomonas aeruginosa) | MIC (Pseudomonas aeruginosa) | MBC (Escherichia coli) | MIC (Escherichia coli) | K (Lipid bilayer [2]) | Kapp (Lipid bilayer [3]) | Kapp (Lipid bilayer [4]) | MBC (Enterococcus faecalis) | K (Lipid bilayer [5]) |
| --- | --- | --- | --- | --- | --- | --- | --- | --- | --- | --- | --- | --- |
| CCCCCC/C=C\CCCCCCCC(=O)N[C@@H](CCCCN)C(=O)N[C@@H](CCCCN)C(=O)NCCCCCCCCCCCC(=O)N[C@@H](CCCCN)C(N)=O | 8.5 µM | 6 µM (≈ 5.01 µg/mL) | 3 µM (≈ 2.51 µg/mL) | 50 µM (≈ 41.8 µg/mL) | 12.5 µM (≈ 10.4 µg/mL) | 12.5 µM (≈ 10.4 µg/mL) | 6 µM (≈ 5.01 µg/mL) | 2.1 ×10⁶ /M | 4.5 ×10⁷ /M | 1.7 ×10⁷ /M | 6 µM (≈ 5.01 µg/mL) | 1.5 ×10⁶ /M |
| CCCCCCCCCCCCCCCC(=O)N[C@@H](CCCCN)C(=O)N[C@@H](CCCCN)C(=O)NCCCCCCCCCCCC(=O)N[C@@H](CCCCN)C(N)=O (Palmitoyl-KK[12Ado]K-NH2) | 15 µM | > 25 µM | 6 µM (≈ 5.02 µg/mL) | > 50 µM | > 25 µM | > 50 µM | 25 µM (≈ 20.9 µg/mL) | 2.2 ×10⁶ /M | 4.3 ×10⁴ /M | 8.3 ×10⁷ /M | > 25 µM | 4.3 ×10⁵ /M |
